Bioassay records: PubChem BioAssay, several laboratories
S1P3 antagonist: S1P3 receptor antagonists, primary screen, cell-based. Sphingosine 1-phosphate receptor 3 (Homo sapiens), Q99500. CHO S1P3 NFAT-BLA reporter, FRET fluorescence, antagonist mode. inhibition, % at 4.98 µM. 170,000 compounds, 0.27% hits;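 active = inhibition above the plate cutoff, the mean inhibition of test wells on that plate plus 3 SD, cut at about 28% in these data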;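 also: cells challenged with S1P at its EC80 of 0.8 µM; blue over green emission ratio from cleaved BLA substrate after 4 h stimulation; 0% = S1P-stimulated wells and 100% = unstimulated DMSO-only wells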
Target sequence (Q99500 whole entry, looked up): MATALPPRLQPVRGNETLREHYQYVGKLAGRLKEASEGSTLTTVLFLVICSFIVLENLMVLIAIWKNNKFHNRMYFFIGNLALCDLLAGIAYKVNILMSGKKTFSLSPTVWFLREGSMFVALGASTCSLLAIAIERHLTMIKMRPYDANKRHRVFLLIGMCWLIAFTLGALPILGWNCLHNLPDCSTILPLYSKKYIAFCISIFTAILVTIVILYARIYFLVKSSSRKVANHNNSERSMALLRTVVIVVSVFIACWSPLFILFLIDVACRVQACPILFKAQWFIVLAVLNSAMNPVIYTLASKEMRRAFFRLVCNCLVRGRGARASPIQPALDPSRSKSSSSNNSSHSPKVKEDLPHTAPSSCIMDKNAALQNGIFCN
Yeast lifespan up: compounds extending yeast replicative lifespan, primary screen, S. cerevisiae, OD615. S. cerevisiae growth with nicotinamide; deaD strain in restrictive glucose medium. inhibition of the nicotinamide effect, % at 10 µM. 130,000 compounds, 0.68% hits. AID 775, 2007;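 active = inhibition above a set limit, placed 3 SD over the median of all compounds, cut at about 26% in these data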;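 also: 0% = nicotinamide-treated wells and 100% = cells grown without nicotinamide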
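Buffer or medium: CSMM-D glucose medium, restrictive; test system: modified budding yeast, DeaD strain; compound: single dose 10 µM compound, 0.25% DMSO; schedule: culture preincubation 4 h, compound exposure 48 h, both 30 °C; detection: optical density (absorbance) at 615 nm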
BB579 growth dn: growth inhibitors of yeast BB579 in restrictive medium, primary screen, yeast lifespan-shortening project, S. cerevisiae. OD615, 48 h. inhibition, % at 10 µM. AID 804, 2007. 140,000 compounds, 0.51% hits;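 active = inhibition above a set limit, 3 SD over the mean compound inhibition, cut at about 44% in these data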
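controls = amphotericin B 10 µg/mL, positive | assay system = DeaD yeast strain BB579 | schedule = 48 h compound exposure at 30 °C after 4 h preincubation | detection = OD615 turbidity measurement | medium = restrictive CSMM-D medium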
The depositor's hits bear a star; x = no result shown. In the library only some 0.98% were active in any assay of this set; here they are far more common.

SMILES	S1P3 antagonist	Yeast lifespan up	BB579 growth dn
CCN(CC)C(=O)CSc1nnnn1-c1ccc(F)c(Cl)c1	-8	x	x
O=C(c1ccc(C(=O)N2CCCc3ccccc32)s1)N1CCCc2ccccc21	x	-17	84*
CCOc1ccccc1N1CC(C(=O)Nc2c(C)n(C)n(-c3ccccc3)c2=O)CC1=O (stereo unspecified)	-2	x	x
O=C(COC(=O)c1ccc([N+](=O)[O-])s1)Nc1ccccc1	-4	12	-32
CCCCN(C(=O)CSc1nnc2ccccn12)c1c(N)n(Cc2ccccc2)c(=O)[nH]c1=O	-6	5	-35
COc1ccc2cc(C(C)c3nc4ccccc4c(=O)n3N)ccc2c1 (stereo unspecified)	11	31*	-48
CC(Oc1ccc(Cl)cc1Cl)C(=O)NC1=NN(c2ccccc2)C(=O)C1 (stereo unspecified)	x	-19	98*
CNC(=O)CN(C)S(=O)(=O)c1ccc(OC)c(Cl)c1	0	2	-51
CC(=O)Oc1cccc(/C=c2\sc3nc(-c4ccco4)nn3c2=O)c1	-6	16	-62
Nc1nnc(N)c2ccccc12	-8	x	x
O=C(CO/N=C1\CCCc2nonc21)Nc1ccc(Br)cc1	6	-6	-45
CCCCCCOC(=O)C[N+](C)(C)CCOC1CC2CCC1(C)C2(C)C (stereo unspecified)	x	-14	8
CC(C)COC(=O)Cn1cnc2ccc(Br)cc2c1=O	6	27*	-14
CC(C)=C1C(=O)NN(c2ccc(C)c(Cl)c2)C1=O	-25	45*	-23
N#C/C(=N/O)c1nc(-c2ccc(F)cc2)cs1	-3	-3	54*
O=C(COc1ccccc1)N1CCN=C1SCc1ccc(F)cc1	8	x	x
COc1ccc(-c2nc3oc4cc(OC)ccc4c(=O)c3c(=O)n2Cc2ccco2)cc1	-17	27*	-13
CCC(CC)C(=O)c1c[nH]c(C(=O)N2CCN(c3ccccc3)CC2)c1	-14	x	x
Cn1c(C(C(=O)NCC2CCCO2)N(C(=O)Cn2nnc3ccccc32)C2CCCCC2)nc2ccccc21 (stereo unspecified)	x	-14	-26
O=c1cnn([C@@H]2O[C@H](CO)[C@@H](O)[C@H]2O)c(=O)[nH]1	-5	12	44*
c1ccc(Nc2ncnc3sc4c(c23)CCC4)cc1	x	-20	-46
COc1ccccc1OCC(=O)NCc1nc(-c2ccccc2)no1	0	x	x
COc1ccc(C(=O)/C=C/N2CCCCC2)cc1OC	-9	-6	53*
CN(CC(=O)NCCC1=CCCCC1)S(=O)(=O)c1ccc2c(c1)c(=O)n(C)c(=O)n2C	74*	-6	-38
CCNC(=S)N1CCN(CCN=CC2=C(O)CC(c3cccs3)CC2=O)CC1 (stereo unspecified)	x	6	-37
SMILES	S1P3 antagonist	Yeast lifespan up	BB579 growth dn
O=C(CN1CCc2ccccc2C1)Nc1cc(S(=O)(=O)N2CCOCC2)ccc1N1CCOCC1	-2	6	-42
COc1ccc(OC)c(NC(=O)CN(c2ccc(C)cc2)S(=O)(=O)c2c(C)noc2C)c1	-2	-1	-38
COc1ccc(-c2n[nH]c(C)c2-c2ccc(Cl)cc2)c(O)c1	x	-17	100*
CCCCC(=O)Nc1ccc(C(=O)NNC(=S)NC(=O)c2cccs2)cc1	-9	36*	-23
Cc1ccc(N(CCC(=O)O)S(=O)(=O)c2ccccc2)cc1	2	-1	-14
COc1ccc(NCc2nc3ccccc3n2CCOc2ccccc2)cc1	x	56*	22
Cc1cc(C)nc(SC2=CS(=O)(=O)c3ccccc32)n1	9	-9	-7
COCCSc1nnc(NC(=O)C2CC(=O)N(c3ccc(C)cc3)C2)s1 (stereo unspecified)	-17	x	x
Cc1nn(C)c(C(=O)Nc2ccc(S(=O)(=O)NC34CC5CC(CC(C5)C3)C4)cc2)c1Br	x	x	-30
FC(F)(F)c1cccc(-c2nn[nH]n2)c1	-10	x	x
Cc1ccc(S(=O)(=O)n2nnc3ccccc32)c(C)c1C	-12	x	x
CCc1c(C)nc2c(C#N)c(C)[nH]n2c1=O	x	-15	4
Cc1cc(C(=O)N/N=C/c2ccc(O)c([N+](=O)[O-])c2)n[nH]1	-1	-2	-16
CCOc1ccc2c(c1)-c1c(ssc1=S)C(C)(C)N2C	x	39*	-9
COc1ccc(N2C(=O)C(Cl)=C(Oc3cccc(OC)c3)C2=O)cc1	18	x	x
O=C(NCCCN1CCC(Cc2ccccc2)CC1)C1CCC(=O)N1C1CCCC1 (stereo unspecified)	-36	-7	14
CCSc1nc2ccccc2n1S(=O)(=O)c1ccccc1	-11	-11	46*
COc1ccc(CC(=O)Nc2ccc(C(=O)O)cc2NC(=O)Cc2ccc(OC)cc2)cc1	-3	x	x
Cc1cc(/C=C2/NC(=O)N(Cc3ccccc3F)C2=O)c(C)n1C	-2	27*	-55
Cc1ccc2c(c1)c1c(n2C)-c2[nH]ncc2CC1	x	x	99*
O=C1CC(N2CCN(c3ccccc3Cl)CC2)C(=O)N1c1ccc(F)cc1 (stereo unspecified)	-33	-16	-45
Cc1ccc(-c2nnc(SCC(N)=O)n2C)cc1	-3	x	x
COc1ccc(C(=O)Oc2cccc3cccnc23)cc1[N+](=O)[O-]	-2	x	x
COC(=O)c1cc(CNC(=O)c2ccccc2Cl)ccc1OC	2	-1	6
CCn1cc(C(=O)O)c(=O)c2ccc(C)nc21	0	64*	-18
SMILES	S1P3 antagonist	Yeast lifespan up	BB579 growth dn
Cc1ccc(CNC(=O)c2ccc(Cn3nc(C)c(Cl)c3C)o2)cc1	-2	-12	99*
O=c1cc(O)c2c(=O)n3c4c(cccc4c2o1)CCC3	9	x	x
COc1ccccc1OCC(=O)Nc1ccc(CSc2ccccc2)cc1C	x	0	-29
CC1CCN(c2nncc3ccccc23)CC1	-15	30*	-23
Cc1cccc(Nc2nc(-c3cccs3)cs2)n1	x	x	-58
Clc1ccccc1/C=N/NC1=Nc2cccc3cccc1c23	23	-2	-33
COc1ccccc1OCC(=O)NNC(=O)c1cccs1	-10	33*	-39
CN(C)c1ccc(/C=C/c2ccncc2)cc1	-15	-6	-92
CC(=O)Nc1ccc(NC(=O)C(C)Oc2ccc(Cl)cc2Cl)cc1 (stereo unspecified)	9	x	x
CC(NC(=O)/C(C#N)=C/c1ccc(Cl)c([N+](=O)[O-])c1)c1ccccc1 (stereo unspecified)	-14	5	46*
O=C1c2ccccc2C(=O)N1Cc1ccco1	17	-11	44*
CC(C)c1nc(-c2ccc([N+](=O)[O-])cc2)cs1	5	-9	-24
CC1Cc2ccccc2N1C(=O)C1CCCN(S(=O)(=O)c2cccc3cccnc23)C1 (stereo unspecified)	82*	-8	-14
CCOC(=O)c1c(C)oc2c1cc(O)c1ccccc12	19	-7	-33
CCCCC(=Nc1ccc(N)cc1)C1=C(O)C(C(=O)OC)C(C)(C)CC1=O (stereo unspecified)	x	72*	-62
Cc1ccc2nc(Nc3ccccc3)c(/C=N/O)c(=O)n2c1	11	27*	-23
O=C(Oc1cccccc1=O)c1ccccc1	4	x	x
N/C(Cc1ccc(Cl)cc1)=N\OC(=O)c1cccc2ccccc12	x	-11	99*
COc1ccc(Nc2nc3ccc(C)cn3c(=O)c2/C=N/O)cc1	-5	x	x
Cc1ccc(OCC(=O)n2nc(C)cc2C)c(Br)c1	-16	x	-33
COc1ccc(OC)c(NC(=O)CS(=O)(=O)c2ccccc2)c1	-14	-9	-39
O=S(=O)(NCc1cccnc1)c1ccccc1	x	2	-6
N#C/C(C(=O)c1ccccc1)=C1/CCCCCN1	31	-15	-20
